Data taken from ChEMBL document CHEMBL2346643, “Semisynthetic studies identify mitochondria poisons from botanical dietary supplements--geranyloxycoumarins from Aegle marmelos” (Bioorg Med Chem, 2013).
pIC50: −log10 of the molar value. Active and inactive are the calls of the source. No cut-off for these calls is given here.

Legend:
T47D [1] = assay: Inhibition of mitochondrial ETC complex 1 in human T47D cells assessed as inhibition of oxygen consumption at 10 uM after 10 mins by Clarke-type electrode analysis; type: cell-based
Procedure, shortened: (§1)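 For acute exposure, intact T47D cells received compound at 3, 10 or 30 μM for 5–10 min. Oxygen consumption was then measured with a Clarke-type electrode, with rotenone at 1–100 nM as control. Results are % inhibition of the untreated rate, averaged over two independent experiments with deviation from the average.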

T47D [2] = assay: Inhibition of mitochondrial ETC complex 1 in human T47D cells assessed as inhibition of oxygen consumption at 30 uM after 5 to 10 mins by Clarke-type electrode analysis; type: cell-based; procedure, shortened: as §1
[3] = target: T1, Mitochondrial complex I (NADH dehydrogenase) (Homo sapiens) (UniProt P03923+O95299+O00217+P03901+P56556+P03886+O95139+O00483+Q86Y39+P17568+P03891+O75306+P03915+P51970+O43674+P03905+P03897+O14561+O15239+O43181+O43676+O43677+O43678+O43920+O75251+O75380+O75438+O75489+O95167+O95168+O95169+O95178+O95182+O95298+O96000+P19404+P28331+P49821+P56181+Q16718+Q16795+Q8N183+Q9BU61+Q9NRX3+Q9NX14+Q9P032+Q9P0J0+Q9UI09+Q9Y375+Q9Y6M9); assay: Inhibition of mitochondrial ETC complex 1 in human T47D cells assessed as inhibition of 1,10-phenanthroline-induced HIF1 activation at 30 uM incubated for 30 mins prior to 1,10-phenanthroline-challenge measured after 16 hrs by luciferase reporter assay; type: cell-based
Procedure, shortened: (§2)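 pHRE-luc reporter transfected T47D cells were exposed for 16 h to hypoxia (1% O2) or to chemical hypoxia (10 μM 1,10-phenanthroline) in the presence of compound. The highest concentration tested was 30 μM. Luciferase signal was expressed as % inhibition of the induced control. IC50 and 95% CI came from one representative concentration-response experiment run in triplicate. Cycloheximide at 10 μM served as control.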

[4] = target: T1, Mitochondrial complex I (NADH dehydrogenase) (Homo sapiens); assay: Inhibition of mitochondrial ETC complex 1 in human T47D cells assessed as inhibition of 1% O2-induced HIF1 activation at 30 uM incubated for 30 mins prior to 1% O2-challenge measured after 16 hrs by luciferase reporter assay; type: cell-based; procedure, shortened: as §2
[5] = target: Mitochondrial complex I (NADH dehydrogenase); assay: Inhibition of mitochondrial ETC complex 1 in human T47D cells assessed as inhibition of 1,10-phenanthroline-induced HIF1 activation incubated for 30 mins prior to 1,10-phenanthroline-challenge measured after 16 hrs by luciferase reporter assay; type: cell-based; procedure, shortened: as §2
T47D [6] = assay: Inhibition of mitochondrial ETC complex 1 in human T47D cells assessed as inhibition of oxygen consumption at 10 uM after 2 hrs by Clarke-type electrode analysis; type: cell-based
Procedure, shortened: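 T47D cells were pretreated with 10 μM compound, or 0.01 μM rotenone, for 2 h. Cells were then detached and washed, and the oxygen consumption rate was measured with a Clarke-type electrode. Results are % inhibition relative to untreated controls.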

T47D [7] = assay: Antiproliferative activity against human T47D cells at 1 to 10 uM after 48 hrs by SRB assay; type: functional, cell-based
Procedure, shortened: (§3)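 T47D or MDA-MB-231 breast tumor cells were exposed to 1, 3, 10 and 30 μM for 48 h or 144 h (6 d). For the 6 d exposure, medium was replaced after 3 days with fresh medium containing compound. Stocks were 4 mM in 2-propanol, with final solvent below 0.75%. Viability was measured by sulforhodamine B and expressed as % inhibition of the untreated control: [1−(OD treated/OD control)]×100.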

[8] = target: Mitochondrial complex I (NADH dehydrogenase); assay: Inhibition of mitochondrial ETC complex 1 in human T47D cells assessed as inhibition of 1% O2-induced HIF1 activation incubated for 30 mins prior to 1% O2-challenge measured after 16 hrs by luciferase reporter assay; type: cell-based; procedure, shortened: as §2
MDA-MB-231 = assay: Antiproliferative activity against human MDA-MB-231 cells at 1 to 10 uM after 48 hrs by SRB assay; type: functional, cell-based; procedure, shortened: as §3

CCCCCC/C=C\CCCCCCCCCC(=O)O[C@H](CC/C(C)=C/COc1ccc2ccc(=O)oc2c1)C(C)(C)O [R-(+)-MARMIN-6'-CIS-VACCENOATE]
inhibition (T47D [1]): 5%
inhibition (T47D [2]): 20%
inhibition [3]: 20%
inhibition [4]: 20%
pIC50 [5]: < 4.52
inhibition (T47D [6]): -6%
Activity (T47D [7]): Active
pIC50 [8]: < 4.52
Activity (MDA-MB-231): Active
